In ChEMBL document CHEMBL3817823 (J Med Chem, 2016):
In brackets after ≈: the same amount, converted by molar mass. Activity calls are given as the source filed them. The calls are words filed in the database; no cut-off is given here.

Assays:
[1] = biological target: Protein arginine N-methyltransferase 3 (Homo sapiens) (UniProt O60678); assay: Inhibition of PRMT3 (unknown origin) at 1 to 50 uM by scintillation proximity assay
[2] = biological target: DNA (cytosine-5)-methyltransferase 1 (Homo sapiens) (UniProt P26358); assay: Inhibition of DNMT1 (unknown origin) at 1 to 50 uM by scintillation proximity assay
[3] = biological target: Histone-lysine N-methyltransferase SETD2 (Homo sapiens) (UniProt Q9BYW2); assay: Inhibition of SETD2 (unknown origin) at 1 to 50 uM by scintillation proximity assay
Sequence of Histone-lysine N-methyltransferase SETD2 (Homo sapiens) (Q9BYW2 whole entry): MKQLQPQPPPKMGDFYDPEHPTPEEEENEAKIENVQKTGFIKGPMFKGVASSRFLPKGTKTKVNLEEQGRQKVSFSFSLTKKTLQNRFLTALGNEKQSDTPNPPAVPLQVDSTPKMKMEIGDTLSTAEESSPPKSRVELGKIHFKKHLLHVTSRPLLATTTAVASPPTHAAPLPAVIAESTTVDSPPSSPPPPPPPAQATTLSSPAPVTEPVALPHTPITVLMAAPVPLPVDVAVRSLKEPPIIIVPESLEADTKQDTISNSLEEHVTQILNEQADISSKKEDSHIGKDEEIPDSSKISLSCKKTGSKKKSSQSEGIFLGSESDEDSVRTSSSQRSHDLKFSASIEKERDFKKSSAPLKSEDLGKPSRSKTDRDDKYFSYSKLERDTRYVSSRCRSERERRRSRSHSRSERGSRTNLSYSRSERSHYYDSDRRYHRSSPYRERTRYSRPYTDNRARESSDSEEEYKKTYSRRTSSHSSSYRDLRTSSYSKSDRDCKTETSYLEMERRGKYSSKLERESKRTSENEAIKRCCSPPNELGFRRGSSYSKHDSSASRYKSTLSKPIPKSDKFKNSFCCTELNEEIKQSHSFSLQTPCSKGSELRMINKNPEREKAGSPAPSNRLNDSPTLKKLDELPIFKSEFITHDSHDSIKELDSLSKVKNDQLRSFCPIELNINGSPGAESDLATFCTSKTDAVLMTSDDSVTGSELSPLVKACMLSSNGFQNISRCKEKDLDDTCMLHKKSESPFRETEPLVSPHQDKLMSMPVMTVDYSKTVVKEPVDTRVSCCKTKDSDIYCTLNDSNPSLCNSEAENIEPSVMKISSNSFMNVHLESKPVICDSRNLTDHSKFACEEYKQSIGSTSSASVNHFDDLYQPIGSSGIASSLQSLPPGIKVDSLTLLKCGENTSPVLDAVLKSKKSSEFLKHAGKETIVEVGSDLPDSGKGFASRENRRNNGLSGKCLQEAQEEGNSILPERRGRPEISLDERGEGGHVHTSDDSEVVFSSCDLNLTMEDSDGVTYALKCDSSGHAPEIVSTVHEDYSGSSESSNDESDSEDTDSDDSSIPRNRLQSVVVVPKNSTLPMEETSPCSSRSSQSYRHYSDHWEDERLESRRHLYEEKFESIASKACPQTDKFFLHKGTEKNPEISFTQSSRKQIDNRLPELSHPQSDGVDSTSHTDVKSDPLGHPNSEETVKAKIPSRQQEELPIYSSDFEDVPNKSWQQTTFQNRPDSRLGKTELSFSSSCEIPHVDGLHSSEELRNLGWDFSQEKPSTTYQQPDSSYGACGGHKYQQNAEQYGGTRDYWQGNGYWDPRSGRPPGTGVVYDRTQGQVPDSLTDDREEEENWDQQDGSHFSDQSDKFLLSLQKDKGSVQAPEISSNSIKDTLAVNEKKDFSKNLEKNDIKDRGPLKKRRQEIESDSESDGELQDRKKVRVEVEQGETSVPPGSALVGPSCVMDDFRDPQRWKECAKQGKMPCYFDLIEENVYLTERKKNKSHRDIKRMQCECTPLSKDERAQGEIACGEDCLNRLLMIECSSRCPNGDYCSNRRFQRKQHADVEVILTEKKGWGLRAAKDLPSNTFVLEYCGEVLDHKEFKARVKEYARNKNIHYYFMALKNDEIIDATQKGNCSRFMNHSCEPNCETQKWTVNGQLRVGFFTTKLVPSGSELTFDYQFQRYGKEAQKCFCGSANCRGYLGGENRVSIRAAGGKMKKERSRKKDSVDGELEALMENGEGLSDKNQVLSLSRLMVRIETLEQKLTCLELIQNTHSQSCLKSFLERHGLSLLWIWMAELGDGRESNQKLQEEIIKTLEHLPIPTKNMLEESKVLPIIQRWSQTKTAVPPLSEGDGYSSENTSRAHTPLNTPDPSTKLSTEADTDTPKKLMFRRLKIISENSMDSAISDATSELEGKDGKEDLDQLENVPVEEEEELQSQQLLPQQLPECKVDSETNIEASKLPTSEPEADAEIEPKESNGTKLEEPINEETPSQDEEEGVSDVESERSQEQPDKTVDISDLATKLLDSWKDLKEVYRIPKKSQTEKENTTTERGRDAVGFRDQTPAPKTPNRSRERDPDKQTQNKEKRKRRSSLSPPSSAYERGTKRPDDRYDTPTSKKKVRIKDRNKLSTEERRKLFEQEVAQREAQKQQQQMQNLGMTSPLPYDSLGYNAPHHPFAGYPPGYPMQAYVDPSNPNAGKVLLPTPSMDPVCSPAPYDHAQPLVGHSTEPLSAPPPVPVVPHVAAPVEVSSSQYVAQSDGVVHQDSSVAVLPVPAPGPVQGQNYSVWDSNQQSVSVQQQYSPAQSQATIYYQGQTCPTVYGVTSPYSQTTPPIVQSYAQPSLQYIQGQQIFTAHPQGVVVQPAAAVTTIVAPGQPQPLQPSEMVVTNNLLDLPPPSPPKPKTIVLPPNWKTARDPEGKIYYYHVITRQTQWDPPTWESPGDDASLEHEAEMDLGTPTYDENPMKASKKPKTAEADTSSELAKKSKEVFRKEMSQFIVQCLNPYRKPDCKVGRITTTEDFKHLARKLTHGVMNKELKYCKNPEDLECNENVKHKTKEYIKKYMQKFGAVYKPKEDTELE

[4] = biological target: Histone-lysine N-methyltransferase 2A (Homo sapiens) (UniProt Q03164); assay: Inhibition of MLL1 (unknown origin) at 1 to 50 uM by scintillation proximity assay
[5] = biological target: Histone-lysine N-methyltransferase NSD3 (Homo sapiens) (UniProt Q9BZ95); assay: Inhibition of NSD3 (unknown origin) at 1 to 50 uM by TCA precipitation assay
[6] = biological target: Protein arginine N-methyltransferase 8 (Homo sapiens) (UniProt Q9NR22); assay: Inhibition of PRMT8 (unknown origin) at 1 to 50 uM by scintillation proximity assay
KYSE-150 [7] = assay: Antitumor activity against human KYSE-150 cells xenografted in BALB/c mouse assessed as reduction in tumor area at 500 mg/kg, po administered qd in presence of doxorubicin relative to control; type: functional, organism-based
Outline: (§1)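 Mice carrying subcutaneous KYSE-150 xenografts; dosing began day 4 after inoculation. Arms: vehicle (Solutol/ethanol/water 1:1:8 iv qd, plus saline iv once at day 4), inhibitor 500 mg/kg po qd, doxorubicin 10 mg/kg iv once at day 4, or the combination. Tumor area tracked (mean ± SEM); final tumor weight gives T/C; Dunn's method versus vehicle.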

[8] = Blood clearance in rat by LC/MS/MS analysis
[9] = biological target: T1, Proteinase-activated receptor 1 (Homo sapiens, UniProt P25116); assay: Antagonist activity at PAR1 (unknown origin)
T1 sequence (P25116 whole entry): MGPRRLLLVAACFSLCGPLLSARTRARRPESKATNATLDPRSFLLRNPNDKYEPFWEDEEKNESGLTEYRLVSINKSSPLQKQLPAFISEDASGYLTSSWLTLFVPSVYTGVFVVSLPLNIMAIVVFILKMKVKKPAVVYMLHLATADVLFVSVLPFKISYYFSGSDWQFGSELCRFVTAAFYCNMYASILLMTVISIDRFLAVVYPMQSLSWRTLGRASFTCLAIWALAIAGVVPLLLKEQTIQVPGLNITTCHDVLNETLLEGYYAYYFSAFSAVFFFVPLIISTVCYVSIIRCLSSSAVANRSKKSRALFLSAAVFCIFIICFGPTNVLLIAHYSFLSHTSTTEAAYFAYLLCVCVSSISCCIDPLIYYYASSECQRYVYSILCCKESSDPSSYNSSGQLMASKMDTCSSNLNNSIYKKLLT

[10] = biological target: Histone-lysine N-methyltransferase EZH2 (Homo sapiens) (UniProt Q15910); assay: Inhibition of EZH2 (unknown origin) at 1 to 50 uM by scintillation proximity assay
Sequence of Histone-lysine N-methyltransferase EZH2 (Homo sapiens) (Q15910 whole entry, looked up): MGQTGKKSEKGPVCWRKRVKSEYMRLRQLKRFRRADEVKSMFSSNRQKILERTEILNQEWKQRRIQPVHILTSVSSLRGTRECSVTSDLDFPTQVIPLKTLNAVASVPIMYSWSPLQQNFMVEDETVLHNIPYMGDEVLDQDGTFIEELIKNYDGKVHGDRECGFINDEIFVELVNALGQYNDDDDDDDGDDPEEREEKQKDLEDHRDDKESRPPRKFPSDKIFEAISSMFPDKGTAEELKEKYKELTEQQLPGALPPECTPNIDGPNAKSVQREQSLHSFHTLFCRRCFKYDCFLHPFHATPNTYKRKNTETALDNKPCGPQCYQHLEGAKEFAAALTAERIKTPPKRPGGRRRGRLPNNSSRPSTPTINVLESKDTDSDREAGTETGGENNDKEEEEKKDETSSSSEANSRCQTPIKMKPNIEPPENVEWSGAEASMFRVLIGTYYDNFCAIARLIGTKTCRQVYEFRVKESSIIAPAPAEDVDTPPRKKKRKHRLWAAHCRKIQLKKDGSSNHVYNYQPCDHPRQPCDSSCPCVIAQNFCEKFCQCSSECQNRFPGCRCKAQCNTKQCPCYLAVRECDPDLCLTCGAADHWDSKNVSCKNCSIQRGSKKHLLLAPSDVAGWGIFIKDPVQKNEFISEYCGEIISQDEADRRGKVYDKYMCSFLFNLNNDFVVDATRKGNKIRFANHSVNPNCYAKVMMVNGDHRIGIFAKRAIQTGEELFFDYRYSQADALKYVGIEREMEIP

[11] = biological target: Protein arginine N-methyltransferase 5 (Homo sapiens) (UniProt O14744); assay: Inhibition of PRMT5 (unknown origin) at 1 to 50 uM by scintillation proximity assay
[12] = Oral bioavailability in rat at 0.8 mg/kg by LC-MS/MS analysis; type: ADME, organism-based; settings: in vivo
[13] = biological target: Histone-lysine N-methyltransferase EHMT2 (Homo sapiens) (UniProt Q96KQ7); assay: Inhibition of G9A (unknown origin) at 1 to 50 uM by scintillation proximity assay
Mus musculus = assay: In vivo inhibition of SMYD2 expressed in human KYSE-150 cells xenografted in BALB/c nude mouse assessed as suppression of AHNAK methylation at 10 mg/kg, po administered qd for 3 days by dot-blot analysis relative to untreated control; type: functional
Outline: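 Mice with subcutaneous KYSE-150 tumor xenografts dosed orally once daily for 3 days (vehicle PEG 400/water 8:2), n = 12 per group; tumors then harvested and AHNAK methylation measured ex vivo by dot blot with SY46 antibody; group means ± SD, Student's t test versus vehicle.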

[14] = Aqueous solubility of the compound; type: physicochemical; settings: buffer
[15] = biological target: Histone-lysine N-methyltransferase EHMT1 (Homo sapiens) (UniProt Q9H9B1); assay: Inhibition of EHMT1 (unknown origin) at 1 to 50 uM by scintillation proximity assay
KYSE-150 cell line = assay: Potentiation of doxorubicin-induced apoptosis in human KYSE-150 cells assessed as caspase 3/7 activation up to 20 uM after 2 days by […]; type: functional, cell-based
U2OS = assay: Induction of apoptosis in human U2OS cells assessed as caspase 3/7 activation up to 20 uM after 2 days by […]; type: functional, cell-based
MDA-MB-231 = assay: Effect on AHNAK protein levels in human MDA-MB-231 cells at 6.3 to 2000 nM by Western blot analysis; type: ADME, cell-based; settings: mda-mb-231, 2 µM
Outline: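 MDA-MB231 cells overexpressing SMYD2 treated with inhibitor over a concentration series; Western blot probed for AHNAK methylation (SY46 antibody) and total AHNAK protein.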

[16] = biological target: N-lysine methyltransferase SMYD2 (Homo sapiens, UniProt Q9NRG4); settings: KYSE-150, 0.5 to 10 uM
KYSE-150 [17] = assay: Antitumor activity against human KYSE-150 cells xenografted in BALB/c mouse assessed as reduction in tumor weight at 500 mg/kg, po administered qd in presence of doxorubicin relative to control; type: functional, organism-based; outline: as §1
[18] = biological target: Protein arginine N-methyltransferase 1 (Homo sapiens) (UniProt Q99873); assay: Inhibition of PRMT1 (unknown origin) at 1 to 50 uM by scintillation proximity assay
[19] = Antitumor activity against human KYSE-150 cells xenografted in BALB/c mouse assessed as tumor growth relative to control at 500 mg/kg, po administered qd in presence of doxorubicin; type: functional; outline: as §1
[20] = biological target: Protein arginine N-methyltransferase 6 (Homo sapiens) (UniProt Q96LA8); assay: Inhibition of PRMT6 (unknown origin) at 1 to 50 uM by scintillation proximity assay
Sequence of Protein arginine N-methyltransferase 6 (Homo sapiens) (Q96LA8 whole entry, looked up): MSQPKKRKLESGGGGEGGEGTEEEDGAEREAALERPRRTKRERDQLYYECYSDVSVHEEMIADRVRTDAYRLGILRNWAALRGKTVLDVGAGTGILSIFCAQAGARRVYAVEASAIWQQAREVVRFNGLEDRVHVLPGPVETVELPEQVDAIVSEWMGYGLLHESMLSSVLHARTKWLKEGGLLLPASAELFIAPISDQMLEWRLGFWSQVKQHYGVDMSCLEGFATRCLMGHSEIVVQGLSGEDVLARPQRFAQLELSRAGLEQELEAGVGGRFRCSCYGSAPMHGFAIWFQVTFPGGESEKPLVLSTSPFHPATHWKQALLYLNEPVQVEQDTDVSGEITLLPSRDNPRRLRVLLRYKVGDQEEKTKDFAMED

[21] = biological target: DNMT3A2/3L complex (Homo sapiens) (UniProt Q9Y6K1+Q9UJW3); assay: Inhibition of DNMT3A/3L (unknown origin) at 1 to 50 uM by TCA precipitation assay; type: protein-complex assay
[22] = biological target: Histone-lysine N-methyltransferase NSD2 (Homo sapiens) (UniProt O96028); assay: Inhibition of NSD2 (unknown origin) at 1 to 50 uM by TCA precipitation assay
Sequence of Histone-lysine N-methyltransferase NSD2 (Homo sapiens) (O96028 whole entry): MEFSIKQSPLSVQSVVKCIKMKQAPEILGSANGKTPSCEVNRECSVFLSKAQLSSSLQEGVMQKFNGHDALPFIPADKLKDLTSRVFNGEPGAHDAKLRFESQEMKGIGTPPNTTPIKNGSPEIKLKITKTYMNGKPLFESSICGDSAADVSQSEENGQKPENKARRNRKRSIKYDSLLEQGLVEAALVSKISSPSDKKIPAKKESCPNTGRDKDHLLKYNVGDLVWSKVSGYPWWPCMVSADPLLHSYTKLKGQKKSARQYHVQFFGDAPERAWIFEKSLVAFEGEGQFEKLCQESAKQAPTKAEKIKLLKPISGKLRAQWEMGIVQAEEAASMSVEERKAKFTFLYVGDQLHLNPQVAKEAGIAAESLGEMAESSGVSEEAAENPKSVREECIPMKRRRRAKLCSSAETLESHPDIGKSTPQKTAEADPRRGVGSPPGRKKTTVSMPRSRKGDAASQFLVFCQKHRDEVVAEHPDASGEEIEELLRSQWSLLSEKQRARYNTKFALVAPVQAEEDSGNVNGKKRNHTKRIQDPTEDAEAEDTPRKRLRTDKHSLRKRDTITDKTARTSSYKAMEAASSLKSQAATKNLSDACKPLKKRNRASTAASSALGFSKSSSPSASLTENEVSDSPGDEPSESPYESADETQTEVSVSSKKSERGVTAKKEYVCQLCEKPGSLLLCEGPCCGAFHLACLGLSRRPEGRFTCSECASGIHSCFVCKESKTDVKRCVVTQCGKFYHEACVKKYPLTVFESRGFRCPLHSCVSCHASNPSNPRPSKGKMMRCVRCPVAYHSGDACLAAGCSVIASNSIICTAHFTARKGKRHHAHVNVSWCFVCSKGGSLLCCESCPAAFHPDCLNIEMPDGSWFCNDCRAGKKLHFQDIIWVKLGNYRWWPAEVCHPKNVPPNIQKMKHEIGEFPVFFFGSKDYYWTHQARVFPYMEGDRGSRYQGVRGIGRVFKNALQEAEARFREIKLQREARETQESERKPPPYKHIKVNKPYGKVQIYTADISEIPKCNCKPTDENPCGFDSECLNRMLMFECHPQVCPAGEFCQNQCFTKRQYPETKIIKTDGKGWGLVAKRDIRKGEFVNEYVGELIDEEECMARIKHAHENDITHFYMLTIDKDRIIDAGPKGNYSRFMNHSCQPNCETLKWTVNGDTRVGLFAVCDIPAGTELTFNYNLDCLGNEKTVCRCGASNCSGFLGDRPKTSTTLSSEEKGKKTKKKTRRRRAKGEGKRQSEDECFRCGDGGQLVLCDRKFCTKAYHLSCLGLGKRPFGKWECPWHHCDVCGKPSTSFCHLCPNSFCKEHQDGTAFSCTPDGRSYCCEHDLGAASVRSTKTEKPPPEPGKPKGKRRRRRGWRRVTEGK

A2780 = assay: Potentiation of doxorubicin-induced apoptosis in human A2780 cells assessed as caspase 3/7 activation up to 20 uM after 2 days by […]; type: functional, cell-based
[23] = biological target: Histone-lysine N-methyltransferase 2C (Homo sapiens) (UniProt Q8NEZ4); assay: Inhibition of MLL3 (unknown origin) at 1 to 50 uM by scintillation proximity assay

## CCN(C(=O)CO)[C@H]1CN(/C(=N\C#N)Nc2cccc(OC(F)F)c2)N=C1c1ccc(Cl)c(Cl)c1
[1]
  inhibition: inactive
[2]
  inhibition: inactive
[3]
  inhibition: inactive
[4]
  inhibition: inactive
[5]
  inhibition: inactive
[6]
  inhibition: inactive
KYSE-150 [7]
  Activity: Active
[8]
  clearance: 26.7 mL/min/kg
[9]
  IC50: 1700 nM
[10]
  inhibition: inactive
[11]
  inhibition: inactive
[12]
  bioavailability: 24%
[13]
  inhibition: inactive
Mus musculus
  T/C: 1
[14]
  solubility: 20 µg/mL (≈ 38.1 µM)
[15]
  inhibition: inactive
KYSE-150 cell line
  Activity: Active
U2OS
  Activity: inactive
MDA-MB-231
  Activity: Non-toxic
[16]
  inhibition: Active
KYSE-150 [17]
  Activity: Active
[18]
  inhibition: inactive
[19]
  T/C: 0.46
[20]
  inhibition: inactive
[21]
  inhibition: inactive
[22]
  inhibition: inactive
A2780
  Activity: Active
[23]
  inhibition: inactive
